Structures are written as SMILES. ≈ marks a conversion by molar mass, not a printed value.

Results on 9 molecules are retold here after ChEMBL document CHEMBL4431393, “Polar Recognition Group Study of Keap1-Nrf2 Protein-Protein Interaction Inhibitors” (ACS Med Chem Lett, 2016).

Data set [1] in a line: Intrinsic solubility of the compound at pH 7.4 by potentiometric acid-base titration method. Type of data set: physicochemical. To be noted: buffer, read-out: Intrinsic_solubility.
The nature of data set [2]: Dissociation constant, pKa of the compound by Avdeef-Bucher potentiometric titration method. It counts as physicochemical.
A short description of data set [3]: Permeability of the compound at pH 7.4 by PAMPA method. Type of data set: ADME. To be noted: read-out: permeability. The method, boiled down: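 Effective permeability coefficients (Pe) were determined by a standard parallel artificial membrane permeability assay run on an automated PAMPA instrument. This reads out passive transcellular diffusion.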
On the technique in general: The PAMPA barrier holds no transporters, so it reflects passive diffusion.

For data set [4], the target named is Keap1/Nrf2 (Homo sapiens, UniProt Q14145). Description: Inhibition of Keap1 Kelch domain/FITC-9mer Nrf2 (unknown origin) interaction after 30 mins by fluorescence polarization assay. It counts as protein assay. For orientation: Polarisation of emitted light reports the rotation of a fluorescent probe.
Keap1/Nrf2, sequence (Q16236 whole entry, the tested form may be a part): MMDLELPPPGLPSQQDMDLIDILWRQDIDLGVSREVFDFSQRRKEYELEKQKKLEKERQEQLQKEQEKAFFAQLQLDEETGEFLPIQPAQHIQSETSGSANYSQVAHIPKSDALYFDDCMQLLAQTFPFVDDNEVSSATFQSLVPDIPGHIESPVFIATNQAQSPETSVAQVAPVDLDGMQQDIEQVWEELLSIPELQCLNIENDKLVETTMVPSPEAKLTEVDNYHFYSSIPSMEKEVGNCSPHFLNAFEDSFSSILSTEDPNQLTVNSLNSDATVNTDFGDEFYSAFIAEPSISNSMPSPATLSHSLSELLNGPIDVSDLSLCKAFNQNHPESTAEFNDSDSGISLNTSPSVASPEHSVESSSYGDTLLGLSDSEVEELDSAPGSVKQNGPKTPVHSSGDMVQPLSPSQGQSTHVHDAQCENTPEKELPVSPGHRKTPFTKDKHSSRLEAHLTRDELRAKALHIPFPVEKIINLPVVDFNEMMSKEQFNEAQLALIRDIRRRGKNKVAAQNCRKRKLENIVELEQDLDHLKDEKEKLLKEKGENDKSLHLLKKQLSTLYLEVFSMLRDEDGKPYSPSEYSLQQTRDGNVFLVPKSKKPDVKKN
Keap1/Nrf2, sequence (Q14145 whole entry, the tested form may be a part): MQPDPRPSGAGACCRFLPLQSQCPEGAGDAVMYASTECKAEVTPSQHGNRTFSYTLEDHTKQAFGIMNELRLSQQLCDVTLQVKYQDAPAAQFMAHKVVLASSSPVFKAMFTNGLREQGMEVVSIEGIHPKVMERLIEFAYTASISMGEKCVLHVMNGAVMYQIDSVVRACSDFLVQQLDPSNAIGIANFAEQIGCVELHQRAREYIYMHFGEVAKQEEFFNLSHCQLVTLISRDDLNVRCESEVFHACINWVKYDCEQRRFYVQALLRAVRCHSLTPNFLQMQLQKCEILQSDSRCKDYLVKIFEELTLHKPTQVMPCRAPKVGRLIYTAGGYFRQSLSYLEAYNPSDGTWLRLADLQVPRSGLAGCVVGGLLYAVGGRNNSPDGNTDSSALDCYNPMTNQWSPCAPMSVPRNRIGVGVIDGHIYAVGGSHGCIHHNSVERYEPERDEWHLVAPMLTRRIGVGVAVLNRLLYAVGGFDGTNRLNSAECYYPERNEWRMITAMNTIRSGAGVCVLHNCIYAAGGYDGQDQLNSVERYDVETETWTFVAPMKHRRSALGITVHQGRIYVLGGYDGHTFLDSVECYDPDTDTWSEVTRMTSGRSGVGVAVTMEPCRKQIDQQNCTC
Data set [5] can be described thus: Partition coefficient, logD of the compound at pH 7.4 by Avdeef-Bucher potentiometric titration method. It counts as physicochemical. Conditions: octanol/water.

As to `CC(=O)Nc1ccc(S(=O)(=O)N(CC(=O)O)c2ccc(N(CC(=O)O)S(=O)(=O)c3ccc(NC(C)=O)cc3)c3ccccc23)cc1`, the solubility in data set [1] turned out to be 5000 µg/mL (≈ 7480 µM). This molecule gave a pKa in data set [2] of 4.79. The Papp in data set [3] came out at 0.265 ×10⁻⁶ cm/s.
As for `CC(=O)Nc1ccc(S(=O)(=O)N(CC(=O)NO)c2ccc(N(CC(=O)NO)S(=O)(=O)c3ccc(NC(C)=O)cc3)c3ccccc23)cc1`, in data set [4], the midpoint of inhibition, the IC50, lay at 2.6 µM. In addition, the solubility in data set [1] came out at 942 µg/mL (≈ 1350 µM). Besides, the pKa in data set [2] is 8.12. The same molecule displayed a pH-dependent lipophilicity (logD) in data set [5] of 2.87.
Taken in the same sequence, the figures for `CC(=O)Nc1ccc(S(=O)(=O)N(CC#N)c2ccc(N(CC#N)S(=O)(=O)c3ccc(NC(C)=O)cc3)c3ccccc23)cc1` were > 50 µM, 14.1 µg/mL (≈ 22.4 µM), 10.5 and 4.65.
The corresponding values for `CC(=O)Nc1ccc(S(=O)(=O)N(Cc2c[nH]nn2)c2ccc(N(Cc3c[nH]nn3)S(=O)(=O)c3ccc(NC(C)=O)cc3)c3ccccc23)cc1` are 0.609 µM, 698 µg/mL (≈ 976 µM), 9.67 and 3.01.
The corresponding values for `CC(=O)Nc1ccc(S(=O)(=O)N(CCO)c2ccc(N(CCO)S(=O)(=O)c3ccc(NC(C)=O)cc3)c3ccccc23)cc1` are > 50 µM, 655 µg/mL (≈ 1020 µM), 10.8 and 2.99.
`CC(=O)Nc1ccc(S(=O)(=O)N(Cc2nn[nH]n2)c2ccc(N(Cc3nn[nH]n3)S(=O)(=O)c3ccc(NC(C)=O)cc3)c3ccccc23)cc1`: in data set [1], the solubility worked out at 3500 µg/mL (≈ 4880 µM). The molecule also displayed a pKa in data set [2] of 5.12. The logD in data set [5] stood at 2.31. Further, the Papp in data set [3] turned out to be 42.3 ×10⁻⁶ cm/s.
As to `COC(=O)CN(c1ccc(N(CC(=O)OC)S(=O)(=O)c2ccc(NC(C)=O)cc2)c2ccccc12)S(=O)(=O)c1ccc(NC(C)=O)cc1`, the half-maximal inhibitory concentration (IC50) in data set [4] was > 50 µM. Further, the solubility in data set [1] amounted to 36.4 µg/mL (≈ 52.2 µM). Besides, the pKa in data set [2] was 10.5. The molecule also came in with a logD in data set [5] of 3.91.
For `C#CCN(c1ccc(N(CC#C)S(=O)(=O)c2ccc(NC(C)=O)cc2)c2ccccc12)S(=O)(=O)c1ccc(NC(C)=O)cc1`, the IC50 in data set [4] was > 50 µM. Besides, the solubility in data set [1] came out at 11.2 µg/mL (≈ 17.8 µM). In data set [2], this molecule had a pKa of 10.7. The molecule further had a logD in data set [5] of 4.75.
For the molecule `CC(=O)Nc1ccc(S(=O)(=O)N(CC(N)=O)c2ccc(N(CC(N)=O)S(=O)(=O)c3ccc(NC(C)=O)cc3)c3ccccc23)cc1`, in data set [4], the half-maximal inhibitory concentration (IC50) is > 50 µM. Besides, the solubility in data set [1] was determined as 388 µg/mL (≈ 583 µM). The molecule further showed a pKa in data set [2] of 9.8. In data set [5], this molecule showed a logD of 3.21.

As a reminder, the pKa is the negative logarithm of the acid dissociation constant. Read a high pKa as a group that holds its proton tightly. In general, IC50 refers to the concentration that inhibits the measured activity by half. High values mean weaker potency, low ones greater potency. As a reminder, the logD is lipophilicity at a set pH, counting ionised and neutral species.
